Compound activity: PubChem BioAssay, The Scripps Research Institute Molecular Screening Center
SIAE primary – blocks human sialic acid acetylesterase; hit rate 0.69% among 370,000; inhibition, % at 9.66 µM; Q9HAT2; SIAE FP-Rh probe binding, fluorescence polarization;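 active = inhibition above a cutoff: mean of compounds within the control limits plus 3 SD of those, cut at about 17% in these data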;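 note: 0% = plate median of compound wells and 100% = probe without SIAE protein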
TCR-CD3 inh – blocks the human TCR-CD3 interaction; hit rate 0.37% among 360,000; inhibition, % at 9.4 µM; TAMRA-labeled TCR probe fluorescence, biochemical; in the data active = inhibition above about 19%;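 note: recombinant mutant TCR 2C K166C tagged with TAMRA read by polarization; 0% = receptor in buffer alone and 100% = receptor with positive control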
PAD4 inh – blocks human protein arginine deiminase 4 | Q9UM07 | AID 485272 | inhibition, % at 6.36 µM | recombinant PAD4, RCA probe fluorescence polarization | hit rate 0.41% among 330,000;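 active = percent inhibition above a cutoff equal to the mean of all tested compounds plus 3 SD, cut at about 15% in these data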;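 note: 0% = PAD4 with RCA probe and DMSO and 100% = probe without PAD4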
Target sequence (Q9UM07 whole entry, looked up): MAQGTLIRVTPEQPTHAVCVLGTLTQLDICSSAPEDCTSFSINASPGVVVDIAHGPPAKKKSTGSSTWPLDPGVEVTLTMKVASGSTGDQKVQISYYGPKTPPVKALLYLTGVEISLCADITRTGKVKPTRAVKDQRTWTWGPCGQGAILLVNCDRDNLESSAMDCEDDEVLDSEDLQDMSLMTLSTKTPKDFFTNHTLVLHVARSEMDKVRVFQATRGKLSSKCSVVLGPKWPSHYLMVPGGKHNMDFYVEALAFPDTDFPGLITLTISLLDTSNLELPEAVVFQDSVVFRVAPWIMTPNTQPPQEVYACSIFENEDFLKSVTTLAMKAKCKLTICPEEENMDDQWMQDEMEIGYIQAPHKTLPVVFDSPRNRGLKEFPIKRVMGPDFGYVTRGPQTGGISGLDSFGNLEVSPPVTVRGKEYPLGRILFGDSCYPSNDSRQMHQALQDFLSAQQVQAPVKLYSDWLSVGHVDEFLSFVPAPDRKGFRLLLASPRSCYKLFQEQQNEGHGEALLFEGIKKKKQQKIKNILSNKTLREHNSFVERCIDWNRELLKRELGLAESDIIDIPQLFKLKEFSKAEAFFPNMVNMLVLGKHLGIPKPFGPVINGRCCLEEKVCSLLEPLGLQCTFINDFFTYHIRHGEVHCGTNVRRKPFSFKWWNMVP
PRMT1 inh – inhibitors of human PRMT1 | Q99873 | hit rate 1.3% among 370,000 | recombinant PRMT1, activity-based probe fluorescence polarization | inhibition, % at 2.79 µM | AID 652257;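 active = inhibition above about 21% made by adding two undisclosed values, limit read from the data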
mABHD4 FP – inhibitors of mouse ABHD4. hit rate 0.54% among 370,000. Q8VD66. purified mABHD4, FP-Rh probe fluorescence polarization. AID 720543. inhibition, % at 8.92 µM;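 active = inhibition exceeding the mean over every tested compound plus 3 SD, cut at about 30% in these data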;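 note: 0% = plate median of compound wells and 100% = S159A mutant with DMSO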
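Test system: mABHD4 protein | Buffer or medium: HEPES pH 7.0 buffer, 150 mM NaCl, 0.01% Pluronic F-127 | Probe or stimulus: FP-Rh fluorescent activity-based probe, added after compound pre-incubation | Timing: Pre-incubation 45 min, probe exposure 60 min, at 25 °C | Technique: Fluorescence polarization, excitation 525 nm, emission 598 nm, BODIPY TMR filters | Repeats: Single well per compound (singlicate)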
HTRA1 inhibitor – HTRA1 (human) protease inhibition. Q92743. recombinant HTRA1, FP-rhodamine activity-based probe, fluorescence polarization. inhibition, % at 5.96 µM. hit rate 0.5% among 340,000. AID 504803; in the data active = inhibition above about 36%;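 note: 0% = enzyme with DMSO and 100% = wells lacking enzyme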
PRMT1 confirm – confirmation of human PRMT1 inhibitors | shares compounds with PRMT1 inh | recombinant His-PRMT1, activity-based probe fluorescence polarization | inhibition, % at 2.79 µM | hit rate 42% among 3,300 | AID 687036;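 active = mean inhibition across replicates above the hit cutoff derived for the earlier primary screen, cut at about 22% in these data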
Active calls of the source: *; · = no result shown. In the library only some 2.9% were active in any assay of this set; here they are far more common.

SMILES	SIAE primary	TCR-CD3 inh	PAD4 inh	PRMT1 inh	mABHD4 FP	HTRA1 inhibitor	PRMT1 confirm
CCOC(=O)c1sc(NC(=O)CSc2nnnn2-c2ccccc2)nc1C	-7.3	-3.1	-1.6	0.0	-2.5	-0.5	·
CC(C)OC(=O)c1ccc(NCc2cc(O)ccc2O)cc1	11.2	0.8	·	36.2*	20.8	9.8	30.0*
Cc1cc2cc3c(cc2n2c(SCC(=O)Nc4nc(-c5ccccc5)cs4)nnc12)OCO3	4.7	·	·	4.1	1.0	·	·
CSc1nc(N(CCO)CCO)c2sc3nc(-c4ccco4)c4c(c3c2n1)CCC4	11.1	10.4	·	37.2*	-4.7	4.7	38.7*
CNc1ccccc(C(=O)/C=C/c2ccccc2OC)c1=O	4.5	3.0	-2.8	35.5*	26.0	31.2	39.0*
CC(=C/c1ccccc1)/C=N/n1c(C)n[nH]c1=S	2.0	-0.1	-2.0	0.0	2.5	-1.7	·
CCC(C(=O)Nc1ccccc1N1CCCC1)c1ccccc1Cl (centres undefined)	3.0	·	·	0.2	3.5	·	·
Cc1ccc(C)n1-c1sc2c(c1C(=O)O)CCCC2	3.5	6.1	-3.6	27.0*	15.4	25.5	1.4
CCOC(=O)c1ccc(NC(=S)N2CCSC2c2ccc(OC)cc2)cc1 (centres undefined)	-20.6	-2.9	-3.3	88.0*	0.0	-18.7	4.2
Cn1c(=O)c2[nH]c(-c3ccccc3)c(O)c2n(C)c1=O	7.1	1.1	0.4	75.5*	11.2	6.9	23.6*
O=C(CSc1nccn(-c2ccc3c(c2)OCCO3)c1=O)Nc1ccccc1	9.3	-5.2	-2.5	44.9*	6.2	-1.2	23.8*
COC(=O)[C@]12CCCCC=C1N(Cc1ccc(OC)cc1)C(=O)[C@@H]2CC(=O)NCC12CC3CC(CC(C3)C1)C2	-2.8	·	·	-1.0	-2.6	·	·
CC(C)(C)c1cccc(N/C(=C\C(=O)c2ccccc2)c2ccccc2)c1	-0.5	6.3	·	-0.9	-9.5	·	·
O=C(/C=C/c1ccco1)NCc1ccc(F)cc1	-1.1	-1.1	-5.7	38.2*	-9.3	-3.1	15.0
COc1ccccc1/C=C\C=N\n1c(-c2ccc(Cl)cc2)n[nH]c1=S	-0.8	1.8	0.0	12.3	7.1	0.4	·
CN1CCc2c(sc3c2C(=O)NC(c2ccco2)N3)C1 (centres undefined)	-1.9	-3.5	2.0	26.8*	6.5	3.2	-0.1
COC[C@H]1CCCN1c1cccc2c1S(=O)(=O)N(C1CC1)CC[C@@H](C)O2	-1.8	·	·	4.1	4.6	·	·
CC(=O)O[C@@H]1C=C[C@@H](C#Cc2ccc(C(C)(C)C)cc2)O[C@@H]1COC(=O)Nc1ccccc1	-14.0	-2.4	·	6.7	-24.4	·	·
COc1ccc(CN2C(C(=O)NC3CCCC3)CSCCS2(=O)=O)cc1 (centres undefined)	0.4	·	·	1.8	-7.7	·	·
O=C(Nc1nc(=O)c2ccccc2s1)c1ccc(Cl)cc1	-3.0	-5.3	1.5	32.4*	8.1	7.5	0.6
COc1ccc(CNc2ccc(N3CCN(C(C)=O)CC3)cc2)cc1OC	3.1	-3.4	·	0.8	13.8	9.3	·
O=C(NCc1cccs1)[C@@H]1CSC2c3ccccc3C(=O)N21 (some centres undefined)	-12.7	3.2	-2.7	25.7*	-10.3	-4.1	34.2*
CCOC(=O)C1=C(N)Oc2c(c(=O)[nH]c3ccccc23)C1c1ccccc1 (centres undefined)	4.1	2.2	-1.9	58.2*	-0.4	-0.4	20.0
O=C(NC1CC1)c1sc2ccccc2c1Cl	-2.0	-5.6	0.0	3.6	-1.7	3.5	·
Cc1noc(/C=C/c2ccco2)c1S(=O)(=O)N1CCC(C(=O)NCc2ccco2)CC1	4.8	0.5	-1.3	31.6*	0.9	-2.1	-0.2
SMILES	SIAE primary	TCR-CD3 inh	PAD4 inh	PRMT1 inh	mABHD4 FP	HTRA1 inhibitor	PRMT1 confirm
COc1ccc(-c2cc(C(=O)NN=C/C(C)=C/c3ccccc3)[nH]n2)cc1	-17.7	·	·	-4.1	-32.3	·	·
CN1/C(=C\C(=O)C(F)F)C(C)(C)c2ccccc21	-0.4	2.6	-4.2	-0.5	-8.8	-5.1	·
Nc1ccc(S(=O)(=O)c2ccccc2)nc1	5.7	-3.2	1.1	-0.3	2.5	0.9	·
O=C(NC1CC1)C(=O)c1c[nH]c2ccccc12	0.9	-1.7	1.6	0.3	8.9	3.8	·
O=C(Cc1ccccc1)Nc1nc(=O)c2ccccc2s1	0.1	1.6	1.1	47.9*	7.4	-2.9	4.1
O=C1CSC(=NC(=O)c2ccccc2)N1	-3.6	-1.4	-5.4	77.6*	3.3	-3.5	14.6
O=C(Nc1cccc(C(=O)O)c1)/C(=C\c1ccco1)NC(=O)c1ccc(Br)o1	-0.1	-0.5	-2.2	33.7*	7.3	0.1	0.7
COc1ccc(C(c2c(C)n(C)n(-c3ccccc3)c2=O)c2c(C)n(C)n(-c3ccccc3)c2=O)cc1OC	3.5	-3.9	-4.6	-0.1	-6.5	-1.6	·
COc1ccc(-c2ccc(CCC(=O)O)o2)cc1	9.7	-1.5	-3.8	57.5*	-1.1	-8.4	5.5
CCCC[n+]1c(C)sc2ccc(C)cc21	-0.1	2.1	-5.7	42.2*	-1.1	-0.6	17.7
O=C(CCNc1ccc(Cc2ccncc2)cc1)c1cccc([N+](=O)[O-])c1	1.9	-3.1	-3.2	32.1*	3.4	0.2	30.8*
O=S(NC1CCCCC1)C12CC3CC(CC(C3)C1)C2 (centres undefined)	-0.8	2.6	3.1	99.5*	4.8	-1.9	-1.5
Cc1cc(Br)cn2c(Cc3cccc(F)c3)c(-c3cccc(Cl)c3)nc12	-9.1	1.9	·	-1.7	-11.8	·	·
CCOc1cc(C(c2c(O)nc(SC)[nH]c2=O)c2c(O)nc(SC)[nH]c2=O)ccc1O	2.2	-6.3	2.9	49.3*	8.4	·	41.2*
CC(C)C(C(=O)NCc1ccccc1)N1CCN(CCN2CCOCC2)CC1 (centres undefined)	-5.7	-0.5	·	-3.9	2.9	·	·
COc1ccc2sc(/C=C/c3ccccc3O)[n+](C)c2c1	-159.2	-114.0	·	36.3*	-98.2	·	-0.3
CCCc1nc2c(sc3nc4c(cc32)COC(C)(C)C4)c(=O)n1CCN(C)C	-1.5	4.3	4.5	0.2	-1.3	-2.3	·
CC(/C=N/n1c(COc2ccccc2)n[nH]c1=S)=C\c1ccccc1	8.3	-1.6	-0.1	27.3*	-9.2	-20.7	5.2
OCCN1CN(c2ccccc2)C(=S)N(c2ccccc2)C1	-0.9	-7.5	·	6.7	-0.2	·	·
Cc1cccc(O)c1C	3.1	1.6	0.7	0.6	-0.7	-6.7	·
